Activity calls are given as the source filed them. No cut-off for these calls is given here.
Experiments:
Format in all cases: cell-based
[1] = tested on: U2OS; assay: Inhibition of HOTTIP-WDR5 complex formation in human U2OS cells at 10 uM by in vitro RNA immunoprecipitation assay
Method in brief: (§1)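 RIP assay on purified FLAG-WDR5 loaded at 0.2 mg/mL onto anti-FLAG magnetic beads (Buffer C with 0.1% IGEPAL, 0.1% BSA, 10 µg/mL yeast tRNA; 4 °C, 3 h). The beads were then given 1 µg of U-2 OS total RNA (TRIzol) with or without inhibitor, in 0.1% DMSO in RIP buffer (Tris pH 7.5, KCl, EDTA, RNasin), for 1 h at rt. RNA was read by RT-qPCR as percentage enrichment against a 50% input.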

[2] = tested on: U2OS; assay: Inhibition of HOXC13-AS-WDR5 complex formation in human U2OS cells at 10 uM by in vitro RNA immunoprecipitation assay; method in brief: as §1
[3] = tested on: MDA-MB-231; assay: Inhibition of IncRNA-WDR5 complex in human MDA-MB-231 cells assessed as downregulation of HOTTIP expression measured at 10 uM after 1 day by RT-qPCR analysis
Method in brief: (§2)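 MDA-MB-231 cells (DMEM, 10% FBS, 37 °C, 5% CO2) were seeded in 12-well plates at 1×10^5 cells/well for 1-day runs or 5×10^4 cells/well for 3-day runs. After one day the medium was replaced with medium holding compound (1, 5 or 10 µM) or 0.1% DMSO blank. Total RNA was extracted with TRIzol and analysed by RT-qPCR. Fold change was calculated by 2^-ΔΔCt against GAPDH and the blank. Values are means of individual bioreplicates ± SD.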

[4] = tested on: MDA-MB-231; assay: Inhibition of IncRNA-WDR5 complex in human MDA-MB-231 cells assessed as downregulation of HOTTIP expression measured at 10 uM after 3 days by RT-qPCR analysis; settings: time 3.0 day; method in brief: as §2
[5] = tested on: MDA-MB-231; assay: Inhibition of IncRNA-WDR5 complex in human MDA-MB-231 cells assessed as downregulation of FOXD3-AS1 expression measured at 10 uM after 1 to 3 days by RT-qPCR analysis; settings: time 1-3 day; method in brief: as §2

Row | Compound | inhibition [1] | inhibition [2] | inhibition [3] | inhibition [4] | inhibition [5]
1 | CN1CCN(c2ccc(-c3cccc(CN4CCOCC4)c3)cc2NC(=O)c2c[nH]c(=O)cc2C(F)(F)F)CC1 | inactive | inactive | Active |  | 
2 | CNC(=O)c1cc(C2(C#N)CCC2)cc(NS(=O)(=O)c2cc(Br)cc(Cl)c2O)c1O | Active | Active | inactive | Active | inactive
